Experimental data of several laboratories.
Each line is one published result; the experiments were not run side by side.
RET V804M: Proto-oncogene tyrosine-protein kinase receptor Ret (RET, Homo sapiens, UniProt P07949, V804M)
RET: Proto-oncogene tyrosine-protein kinase receptor Ret (RET, Homo sapiens, UniProt P07949)
RET V804L: Proto-oncogene tyrosine-protein kinase receptor Ret (RET, Homo sapiens, UniProt P07949, V804L)

SMILES | target | read-out | action | technique | concentration | quantity | result
CC(C)(O)c1cncc(-c2nc3ccc(F)cc3n2C2CC2)c1 | RET V804M | cell-free assay | – | competition with immobilised ligand | 1 µM | remaining binding | 100%
Cc1ccc2c(=O)c(C(=O)Nc3ccc(C)c(C)c3)cn(CC(=O)NC3CCCC3)c2n1 | RET | enzyme activity | inhibitor | radiometric | 0.1 µM | remaining activity | 114%
COc1ccc(CN2C3CC2CN(c2ccc(-c4cc(OCC(C)(C)O)cn5ncc(C#N)c45)cn2)C3)cn1 | RET V804M | thermal stability | – | DSF | 10 µM | ΔTm | 6.4 °C
CCCCN(CCCC)C(=O)CN1C[C@H](c2cc(OC)c3c(c2)OCO3)[C@@H](C(=O)O)[C@@H]1CC(C)(C)CCC | RET | cell-free assay | – | competition with immobilised ligand | 1 µM | remaining binding | 100%
Cc1cccc(-n2ncc3c(O)c(C(=O)Nc4ccc(C)cc4F)c(=O)[nH]c32)c1 | RET | enzyme activity | inhibitor | radiometric | 10 µM | remaining activity | 79%
CC/C(=N\NC(=O)NCc1cccc(O)c1)c1ccc(O)c(C)c1O | Proto-oncogene tyrosine-protein kinase receptor Ret (RET, Homo sapiens, UniProt P07949, G691S) | enzyme activity | inhibitor | – | 0.1 µM | inhibition | 5.6%
Nc1ncnc2occ(-c3ccc(NC(=O)Nc4cc(C(F)(F)F)ccc4F)cc3)c12 | RET | cell-free assay | – | – | 20 µM | remaining signal | 0%
CO[C@]1(C(=O)N[C@@H](C)c2ccc(-n3cc(F)cn3)nc2)CC[C@H](c2nc(C)cc(Nc3cc(C)[nH]n3)n2)CC1 | Proto-oncogene tyrosine-protein kinase receptor Ret (RET, Homo sapiens, UniProt P07949, L760A) | thermal stability | – | DSF | 10 µM | ΔTm | 11.9 °C
CNC(=O)Nc1ccc2c(c1)[C@@]1(CC2)OC(=O)N(CC(=O)N(Cc2ccc(F)cc2)[C@@H](C)C(F)(F)F)C1=O | RET V804L | cell-free assay | – | competition with immobilised ligand | 1 µM | remaining binding | 94%
COc1cc(NC(=O)Nc2cc(C)c3nc(NC(=O)c4ccccc4)sc3c2)cc(OC)c1 | RET | enzyme activity | inhibitor | radiometric | 0.1 µM | remaining activity | 123%
C[C@H](c1ccnc(Nc2nc3ccc(-c4cc(N(C)C)ncn4)cc3[nH]2)c1)N1CCN(C(=O)CC(F)(F)F)CC1 | RET V804L | cell-free assay | – | competition with immobilised ligand | 0.1 µM | remaining binding | 83%
COc1ccc(-c2cn3cc(C(=O)N4CC(O)C4)nc3c(=O)n2C)c(F)c1 | RET | enzyme activity | inhibitor | radiometric | 0.1 µM | remaining activity | 117%
CCCOc1ccc(OC)c(F)c1C(=O)c1ccc(C(=O)N[C@@H]2CNC[C@H]2NC(=O)c2ccc3[nH]ncc3c2)cc1 | RET | enzyme activity | inhibitor | – | 10 µM | remaining activity | 1%
